Laboratory results reported in ChEMBL document CHEMBL4359812, “Nitric Oxide-Releasing Selective Estrogen Receptor Modulators: A Bifunctional Approach to Improve the Therapeutic Index” (J Med Chem, 2019).
Activity calls are given as the source filed them. No cut-off for these calls is given here.

Key:
MDA-MB-231 [1] = assay: Antiproliferative activity against human MDA-MB-231 cells assessed as cell viability at 50 uM measured after 24 hrs by celltiter-blue assay relative to control; type: functional; conditions: MDA-MB-231, 24 h, read-out: Activity
In short: (§1)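 Breast adenocarcinoma lines: MCF-7 grown in Leibovitz's L-15 with 10% FCS and 1% pen/strep without CO2; MDA-MB-231 grown in DMEM with 10% FCS and 1% pen/strep at 5% CO2; both at 37 °C. Viability measured after 24 h treatment at 50 μM vs DMSO. Three independent experiments (n = 9); mean ± SEM, ANOVA/Bonferroni.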

[2] = Drug metabolism in human whole blood assessed as nitric oxide release measured after 6 hrs by HPLC analysis; type: ADME, tissue-based
In short: (§2)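 Compound incubated 0 to 6 h in human whole blood at 37 °C; proteins precipitated 1:2 (v/v); supernatant analysed by reversed-phase C18 HPLC at 254 nm, water/MeCN gradient with 0.1% TFA, 3.0 mL/min at 50 °C.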

[3] = Drug metabolism in pH 7.5 PBS assessed as nitric oxide release at 50 uM measured after 90 mins in presence of L-cysteine by 2,3-diaminonaphthalene-based fluorescence assay
In short: (§3)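 Compound incubated 90 min at 37 °C in PBS pH 7.5 alone, with human plasma, with 50 μM K3[Fe(CN)6], or with 5 mM L-cysteine. Nitrite reacted with 2,3-diaminonaphthalene under acid to give fluorescent naphthotriazole; HgCl2 added to release S-nitrosothiol-bound NO. Release given as % of 1 mol NO/mol compound; 3−4 experiments in duplicate (n = 6−8), mean ± SEM.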

[4] = Drug metabolism in human whole blood assessed as 5d formation measured after 6 hrs by HPLC analysis; type: ADME, tissue-based; in short: as §2
[5] = Drug metabolism in pH 7.5 PBS assessed as free nitrite level at 50 uM measured after 90 mins in presence of L-cysteine by 2,3-diaminonaphthalene-based fluorescence assay; in short: as §3
Estrogen receptor beta = Estrogen receptor beta (Homo sapiens, UniProt Q92731)
MEL-JUSO [6] = assay: Antiproliferative activity against human MelJuSo cells assessed as cell viability at 50 uM measured after 24 hrs by celltiter-blue assay relative to control; type: functional; conditions: read-out: Activity
In short: (§4)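 Human melanoma cells seeded at 8.5 × 10^4 cells/well in 96-well plates and treated 24 h with test compound (up to 50 μM) against a DMSO control; viability read as in the group's earlier method. Three to five independent experiments (n = 9−15); mean ± SEM, ANOVA with Bonferroni post hoc test vs DMSO.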

[7] = Retention time of the compound in human whole blood by HPLC analysis; type: ADME, tissue-based; in short: as §2
Estrogen receptor = target: T1, Estrogen receptor (Homo sapiens, UniProt P03372)
T1 sequence (P03372 whole entry): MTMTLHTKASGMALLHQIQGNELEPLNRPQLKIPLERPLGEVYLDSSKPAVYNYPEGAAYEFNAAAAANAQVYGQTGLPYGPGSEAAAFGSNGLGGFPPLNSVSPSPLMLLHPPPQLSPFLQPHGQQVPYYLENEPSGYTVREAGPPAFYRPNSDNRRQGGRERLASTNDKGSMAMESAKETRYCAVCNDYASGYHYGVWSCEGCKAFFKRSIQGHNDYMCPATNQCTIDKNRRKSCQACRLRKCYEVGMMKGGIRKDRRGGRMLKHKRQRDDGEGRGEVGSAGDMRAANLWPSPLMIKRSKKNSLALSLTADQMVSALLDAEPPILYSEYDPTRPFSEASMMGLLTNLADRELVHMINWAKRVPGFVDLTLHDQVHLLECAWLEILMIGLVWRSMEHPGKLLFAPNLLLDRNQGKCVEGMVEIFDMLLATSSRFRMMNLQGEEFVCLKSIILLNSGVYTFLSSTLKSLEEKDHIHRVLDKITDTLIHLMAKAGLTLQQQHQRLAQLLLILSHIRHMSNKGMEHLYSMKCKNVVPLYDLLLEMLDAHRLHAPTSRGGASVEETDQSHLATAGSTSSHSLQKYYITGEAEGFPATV

A2058 [8] = assay: Antiproliferative activity against human A2058 cells assessed as cell viability at 50 uM measured after 24 hrs by celltiter-blue assay relative to control; type: functional; conditions: A2058, 24 h, read-out: Activity; in short: as §4
[9] = Drug metabolism in pH 7.5 PBS assessed as nitric oxide release at 50 uM measured after 90 mins in presence of K3[Fe(CN)6] by 2,3-diaminonaphthalene-based fluorescence assay; in short: as §3
[10] = Effect on ER/PI3K pathway in HUVEC assessed as upregulation of COX2 expression up to 20 uM measured after 24 hrs by Western blot analysis; type: ADME, cell-based; conditions: human
In short: (§5)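 HUVEC treated 24 h with test compounds at various concentrations, with tamoxifen or 17β-estradiol as references, vs DMSO; COX-2 protein detected by Western blotting. Four independent experiments.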

A2058 [11] = assay: Antiproliferative activity against human A2058 cells assessed as reduction in number of proliferating cells at 50 uM measured after 48 hrs by cell counting analysis; type: functional, cell-based
In short: (§6)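 A2058 cells plated at 0.5 × 10^6 (24 h) or 0.35 × 10^6 (48 h) per well, Mel-Juso at 0.6 × 10^6 or 0.45 × 10^6. After 24 h cells were treated with 0−50 μM, DMSO as control, then counted electronically after 24 or 48 h. Three independent experiments; mean ± SEM, ANOVA/Bonferroni vs DMSO.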

MCF7 [12] = assay: Antiproliferative activity against human MCF7 cells assessed as cell viability at 50 uM measured after 24 hrs by celltiter-blue assay relative to control; type: functional; conditions: MCF7, 24 h, read-out: Activity; in short: as §1
[13] = Drug metabolism in pH 7.5 PBS assessed as S-nitroso-thiol level at 50 uM measured after 90 mins in presence of L-cysteine by 2,3-diaminonaphthalene-based fluorescence assay; in short: as §3
[14] = (§7) Cytotoxicity against HUVEC assessed as cell viability at 50 uM measured after 24 hrs by celltiter-blue assay; type: cell-based; conditions: human, HUVEC cells; read-out: Activity
In short: (§8)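 HUVEC grown in endothelial cell growth medium at 37 °C, seeded at 7 × 10^4 cells/well in 96-well plates, treated 24 h with test compound up to 50 μM, DMSO as control; viability read as in the group's earlier method.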

MEL-JUSO [15] = assay: Antiproliferative activity against human MelJuSo cells assessed as reduction in number of proliferating cells at 50 uM measured after 48 hrs by cell counting analysis; type: functional, cell-based; in short: as §6
[16] = Effect on ER/PI3K pathway in HUVEC assessed as change COX2 expression up to 1 uM measured after 24 hrs by Western blot analysis; type: ADME, cell-based; conditions: human; in short: as §5
MEL-JUSO [17] = assay: Antiproliferative activity against human MelJuSo cells assessed as reduction in cell viability measured after 24 hrs by celltiter-blue assay; type: functional, cell-based; in short: as §4
A2058 [18] = assay: Antiproliferative activity against human A2058 cells assessed as reduction in cell viability measured after 24 hrs by celltiter-blue assay; type: functional, cell-based; conditions: A2058, 24 h; in short: as §4
[19] = Drug metabolism in pH 7.5 PBS assessed as nitric oxide release at 50 uM measured after 90 mins in presence of […] by 2,3-diaminonaphthalene-based fluorescence assay
[20] = Stability of the compound in human whole blood measured after 6 hrs by HPLC analysis; type: ADME, tissue-based; in short: as §2
MDA-MB-231 [21] = assay: Antiproliferative activity against human MDA-MB-231 cells assessed as reduction in number of proliferating cells measured after 48 hrs by cell counting analysis; type: functional, cell-based
In short: (§9)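 MCF-7 (L-15 with 10% FCS, no CO2) and MDA-MB-231 (DMEM with 10% FCS, 5% CO2) treated 48 h with test compound over a concentration range, DMSO as control; proliferating cells counted. Four independent experiments (n = 8); mean ± SEM, ANOVA with Bonferroni post hoc test vs DMSO.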

MEL-JUSO [22] = assay: Antiproliferative activity against human MelJuSo cells assessed as reduction in number of proliferating cells at 25 uM measured after 48 hrs by cell counting analysis; type: functional, cell-based; in short: as §6
HUVEC [23] = assay: Cytotoxicity against HUVEC assessed as reduction in cell viability measured after 24 hrs by celltiter-blue assay; type: cell-based; conditions: Homo sapiens; in short: as §8
[24] = Effect on ER/PI3K pathway in HUVEC assessed as upregulation of COX2 expression measured after 24 hrs by Western blot analysis; type: ADME, cell-based; conditions: human; in short: as §5
A2058 [25] = assay: Antiproliferative activity against human A2058 cells assessed as reduction in number of proliferating cells at 25 uM measured after 48 hrs by cell counting analysis; type: functional, cell-based; in short: as §6
HUVEC [26] = assay: as §7; type: cell-based; conditions: human, huvec, 24 h, 50 µM; BLD = below limit of detection; in short: as §8
MCF7 [27] = assay: Antiproliferative activity against human MCF7 cells assessed as reduction in number of proliferating cells measured after 48 hrs by cell counting analysis; type: functional, cell-based; in short: as §9

Chain of Estrogen receptor beta (Q92731 whole entry): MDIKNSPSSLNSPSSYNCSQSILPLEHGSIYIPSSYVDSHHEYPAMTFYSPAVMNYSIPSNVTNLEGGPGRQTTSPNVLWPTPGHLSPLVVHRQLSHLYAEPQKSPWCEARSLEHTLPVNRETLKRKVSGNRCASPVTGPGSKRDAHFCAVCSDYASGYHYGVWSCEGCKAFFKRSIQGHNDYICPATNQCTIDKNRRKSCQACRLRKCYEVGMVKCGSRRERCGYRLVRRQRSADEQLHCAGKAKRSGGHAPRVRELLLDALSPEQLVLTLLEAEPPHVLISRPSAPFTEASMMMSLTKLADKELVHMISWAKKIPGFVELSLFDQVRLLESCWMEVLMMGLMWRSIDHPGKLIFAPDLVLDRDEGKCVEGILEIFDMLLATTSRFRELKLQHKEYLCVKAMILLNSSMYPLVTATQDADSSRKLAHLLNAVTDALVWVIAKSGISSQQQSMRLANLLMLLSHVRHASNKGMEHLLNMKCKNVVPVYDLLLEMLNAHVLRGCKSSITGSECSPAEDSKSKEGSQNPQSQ

IC50 (Estrogen receptor beta) [µM]	IC50 (Estrogen receptor) [µM]	Compound	Drug metabolism [3] [%]	Drug metabolism [5] [%]	viability at 50 µM (MEL-JUSO [6]) [%]	viability at 50 µM (A2058 [8]) [%]	Drug metabolism [9] [%]	Drug metabolism [13] [%]	also measured
0.2	> 5	CS(=O)(=O)c1ccc(C(CCCCO[N+](=O)[O-])=C(c2ccc(F)cc2)c2ccc(F)cc2)cc1	3.8	0.4	101	106	2.5	3.4	viability at 50 µM (MDA-MB-231 [1]): 91.3%; Drug metabolism [2]: Metabolite_Detected; Drug metabolism [4]: Metabolite_Detected; Retention_time [7]: 16.4 min; Activity [10]: Not Active; Activity (A2058 [11]): inactive; viability at 50 µM (MCF7 [12]): 82.8%; viability at 24 h, 50 µM [14]: 91.1%; Activity (MEL-JUSO [15]): inactive
1.4	> 5	CS(=O)(=O)c1ccc(C(CCCCO)=C(c2ccccc2)c2ccccc2)cc1			68.6	106			
		CCCCC(=C(c1ccc(F)cc1)c1ccc(F)cc1)c1ccc(S(C)(=O)=O)cc1			75.4	117			
		CC/C(=C(\c1ccccc1)c1ccc(OCCN(C)C)cc1)c1ccccc1 [TAMOXIFEN]			1	1.8			Activity [16]: Active; EC50 (MEL-JUSO [17]): 14.6 µM; EC50 (A2058 [18]): 12.5 µM
1.3	> 5	CS(=O)(=O)c1ccc(C(CCCCO[N+](=O)[O-])=C(c2ccccc2)c2ccccc2)cc1	0.5	0.9	87.1	120	1.1	0.4	Drug metabolism [19]: 0.1%
		CC(=O)Oc1ccccc1C(=O)Oc1ccc(CO[N+](=O)[O-])cc1	4.4	0.8			0.2	3.6	
3	> 5	CS(=O)(=O)c1ccc(C(CCCO)=C(c2ccc(F)cc2)c2ccc(F)cc2)cc1			31.4	47.6			EC50 (MEL-JUSO [17]): 36.3 µM; EC50 (A2058 [18]): 27.5 µM
0.18	> 5	CS(=O)(=O)c1ccc(C(CCCCO)=C(c2ccc(F)cc2)c2ccc(F)cc2)cc1			20.5	17			viability at 50 µM (MDA-MB-231 [1]): 86.4%; Stability [20]: Stable; Activity (MDA-MB-231 [21]): Dose-dependent effect; Activity (MEL-JUSO [22]): Active; EC50 (HUVEC [23]): 19.6 µM; EC50 (MEL-JUSO [17]): 34.9 µM; Activity [24]: Dose-dependent effect; Retention_time [7]: 14.5 min; EC50 (A2058 [18]): 39.9 µM; Activity (A2058 [25]): Active; viability at 50 µM (MCF7 [12]): 72.2%; Activity (HUVEC [26]): Bld; Activity (MCF7 [27]): Dose-dependent effect
		O=S(=O)(NO)c1ccccc1	3.6	0.3			48.3	3.3	Drug metabolism [19]: 33.5%
> 5	> 5	CS(=O)(=O)c1ccc(C(CCCO[N+](=O)[O-])=C(c2ccc(F)cc2)c2ccc(F)cc2)cc1	2	0.1	91.5	107	0.1	1.9	Drug metabolism [19]: 2.2%
1.5	> 5	CS(=O)(=O)c1ccc(C(CCCO)=C(c2ccccc2)c2ccccc2)cc1			52.7	63			

Compound	IC50 (Estrogen receptor beta) [µM]	IC50 (Estrogen receptor) [µM]	Drug metabolism [3] [%]	Drug metabolism [5] [%]	viability at 50 µM (MEL-JUSO [6]) [%]	viability at 50 µM (A2058 [8]) [%]	Drug metabolism [9] [%]	Drug metabolism [13] [%]	also measured
CS(=O)(=O)c1ccc(C(CCCO[N+](=O)[O-])=C(c2ccccc2)c2ccccc2)cc1	2.7	> 5	2	0.7	96.5	117	1.5	1.3	
